Data reported in article PMC5720529 (Kidney International Reports, 2016).
Read-outs that look alike come from different tables or passages of the source. Each block holds one molecule with its values, some of them ahead of it.

Assays:
[1] = Whole-blood incubations with etelcalcetide and SAPC; type: in vitro ADME; conditions: human whole blood; for sum total of monitored products as % of total M11: etelcalcetide 5 μM
Procedure, shortened: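 Pooled human whole blood (healthy volunteers, n = 3) was incubated in duplicate with [14C]etelcalcetide, unlabelled etelcalcetide or SAPC for up to 6 h at 37 °C, then centrifuged; plasma was acidified with 1% formic acid. TCEP reduction gave total M11; M13 was estimated from the M10 standard curve. Model 1 was fitted by maximum likelihood to duplicate means.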

[2] = In vitro hemodialysis, condition 1: buffered aqueous solution; type: in vitro ADME
Procedure, shortened: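 Closed-loop in vitro hemodialysis on an Optiflux dialyzer at ambient temperature (~22 °C). Reservoir A held 0.5 L dialysate and no blood; 5 L dialysate was pumped countercurrent from reservoir B. [14C]etelcalcetide plus urea, creatinine and vitamin B12 controls went into reservoir A, with pumps started at once. Both reservoirs were sampled over 2 h for radioactivity and etelcalcetide (acidified, 1% formic acid), then a 20-min Solvable washout.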

[3] = type: in vitro ADME, bovine
Procedure, shortened: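 Same closed-loop dialyzer setup, with reservoir A holding 0.5 L bovine whole blood warmed to 37 °C. Hemodialysis began immediately after [14C]etelcalcetide and urea, creatinine and vitamin B12 controls were spiked in. Sodium heparin (100 U) was added every 30 min. Both reservoirs were sampled over 2 h for radioactivity and etelcalcetide (formic-acid acidified). Dialyzer-bound material was recovered by 20-min Solvable circulation at 50 ml/min.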

[4] = type: in vitro ADME; conditions: condition 3, bovine whole blood, with 3-hour preincubation at 37 °C
Procedure, shortened: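 Bovine whole blood (0.5 L) spiked with [14C]etelcalcetide was preincubated 3 h at 37 °C before closed-loop dialysis (QB 50 ml/min, QD 250 ml/min, countercurrent, 5 L dialysate). Heparin (100 U) was added hourly. Reservoirs A and B were sampled for radioactivity and etelcalcetide, followed by a Solvable washout of the dialyzer.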

[5] = Kinetic model 2 fitted simultaneously to hemodialysis conditions 2 and 3; type: in vitro ADME, bovine
Procedure, shortened: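 Kinetic model 2, an extension of the whole-blood model, was fitted simultaneously to etelcalcetide amounts in reservoirs A and B from all three hemodialysis conditions, using one rate-constant set. Each point was the mean of triplicate samples. Conjugation/deconjugation constants (kc, kdc, kb, kdb) were fixed from model 1; kAB and kBA are forward and reverse dialysis-clearance constants between reservoirs.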

[6] = Non-covalent plasma protein binding in bovine blood; type: in vitro ADME; conditions: data not shown
[7] = human blood; cited from earlier work
[8] = close to the hematocrit value; cited from earlier work
[9] = CKD patients on hemodialysis; cited from earlier work
[10] = cited from earlier work

[14C]etelcalcetide biotransformation at 25 °C compared with 37 °C ([1]; [14C]etelcalcetide 10 μM, up to 6 hours, LC-14C-HRMS): slower | sum total of monitored products as % of total M11 ([1]; 37 °C, at 1 hour): Approximately 90% | sum total of monitored products as % of total M11 ([1]; 37 °C, at 6 hours): 77% | kdc, rate constant of disulfide exchange SAPC to etelcalcetide (deconjugation) ([1]; model 1 fit (ADAPT 5), 37 °C, mean of duplicate samples): 0.00038 min^–1 | hemodialysis clearance rate relative to biotransformation (conversion to SAPC) ([2]; comparison of dialytic rate constant with kc): > 16 fold | hemodialysis clearance ([2]; condition 1, absence of blood, from kAB, QB 50 ml/min, QD 250 ml/min): 59 mL/min | kBA, reverse rate constant of hemodialysis clearance, reservoir B to A ([2]; model 2 fit, condition 1, absence of blood, mean of triplicate samples): 0.00932 min^–1 | 14C recovered during the washout period (% of the spiked dose) ([3]; condition 2, Solvable washout after 2-hour hemodialysis): 0.2 % of the spiked dose | intact etelcalcetide dialyzed in the first 15 minutes ([3]; condition 2, bovine whole blood, no preincubation, 2.1 μM, LC-MS/MS): 57% | proportion of the dose eliminated in 2 hours [4]: 24% | hemodialysis clearance as % of blood flow rate ([5]; conditions 2 and 3, presence of bovine blood): ~70% | hemodialysis clearance ([5]; conditions 2 and 3, presence of bovine blood, from kAB, QB 50 ml/min): 36 mL/min | elimination rate constant in blood as % of that in the absence of blood ([5]; in vitro hemodialysis, bovine blood vs dialysate): 60% | kBA, reverse rate constant of hemodialysis clearance, reservoir B to A ([5]; model 2 fit, conditions 2 and 3, bovine blood, mean of triplicate samples): 0.0364 min^–1 | bound non-covalently to plasma proteins [6]: 40%
Molecule: CC(=O)N[C@H](CSSC[C@H](N)C(=O)O)C(=O)N[C@H](C)C(=O)N[C@H](CCCNC(=N)N)C(=O)N[C@H](CCCNC(=N)N)C(=O)N[C@H](CCCNC(=N)N)C(=O)N[C@H](C)C(=O)N[C@H](CCCNC(=N)N)C(N)=O [etelcalcetide, Etelcalcetide]
Non-covalent binding to plasma proteins [7]: ~50% | blood-to-plasma ratio [8]: ~0.5 | plasma half-life [9]: > 170 h | permeability [10]: very low

dose remaining in bovine blood ([3]; condition 2, at 15 minutes, LC-MS/MS): 44% | dose remaining in bovine blood ([3]; condition 2, at 120 minutes, LC-MS/MS): 8%
Molecule: vitamin B12 [reference compound]
